Data published in ChEMBL document CHEMBL1144504, “Antitumor studies. Part 1: design, synthesis, antitumor activity, and AutoDock study of 2-deoxo-2-phenyl-5-deazaflavins and 2-deoxo-2-phenylflavin-5-oxides as a new class of antitumor agents” (Bioorg Med Chem, 2007).

Tests used:
CCRF-HSB-2 = assay: Growth inhibition of human CCRF-HSB-2 cells by MTT assay; assay type: functional, cell-based
Outline: (§1)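 5×10^3 cells per well seeded with compound added simultaneously, triplicate wells, 72 h at 37 °C in humidified 5% CO2. MTT (5 mg/mL stock in Ca/Mg-free PBS) added for a further 4 h at 37 °C. Formazan solubilized in 0.02 N HCl/50% DMF/20% SDS, OD570 read. Inhibition (%) = (1 − T/C) × 100 against mean control; IC50 taken from dose–response curve.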

NCI-H460 = assay: Growth inhibition of human NCI-H460 cells by MTT assay; assay type: functional, cell-based; outline: as §1
KB = assay: Growth inhibition of human KB cells by MTT assay; assay type: functional, cell-based; outline: as §1
HCT-116 = assay: Growth inhibition of human HCT116 cells by MTT assay; assay type: functional, cell-based; outline: as §1
A-431 [1] = assay: Growth inhibition of human A431 cells by MTT assay; assay type: functional, cell-based; outline: as §1
Mus musculus [2] = assay: Weight change in human A431 xenografted BALB/c nude mouse at 150 mg/kg, po after 18 days; assay type: functional
Outline: (§2)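 BALB/c nude mice bearing subcutaneous A431 tumors, dosed from the day tumors reach 100–300 mm3. Vehicle: 0.5% gum arabic suspension. Intratumoral schedule: days 1-5, 8-12, 15-19. Intraperitoneal and oral schedule: daily, days 1-10. Body weight change in g recorded at 17 days (it), 10 days (ip) or 18 days (po) after treatment.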

A-431 [3] = assay: Antitumor activity against human A431 xenograft in BALB/c nude mouse at 75 mg/kg, po after 18 days relative control; assay type: functional
Outline: (§3)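 A431 implanted subcutaneously in BALB/c nude mice; dosing begins (day 1) when tumors reach 100–300 mm3. Compound suspended in 0.5% gum arabic. Intratumoral: five daily doses per week for 3 weeks (days 1-5, 8-12, 15-19). Intraperitoneal and oral: daily for 10 days (days 1-10). Tumor length a and width b measured 2–3 times weekly; volume = a×b²/2; T/C % = (Tn/T1)×100/(Cn/C1).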

Mus musculus [4] = assay: Weight change in human A431 xenografted BALB/c nude mouse at 100 mg/kg, ip after 10 days; assay type: functional; settings: route intraperitoneal; outline: as §2
Mus musculus [5] = assay: Weight change in intratumorally dosed BALB/c nude mouse bearing human A431 cells at 25 mg/kg after 17 days; assay type: functional, A-431; outline: as §2
A-431 [6] = assay: Antitumor activity against human A431 xenograft in intratumorally dosed BALB/c nude mouse at 25 mg/kg after 17 days relative control; assay type: functional; outline: as §3
Mus musculus [7] = assay: Weight change in human […] A431 xenografted BALB/c nude mouse at 75 mg/kg, po after 18 days; assay type: functional; outline: as §2
A-431 [8] = assay: Antitumor activity against human A431 xenograft in BALB/c nude mouse at 150 mg/kg, po after 18 days relative control; assay type: functional; outline: as §3
A-431 [9] = assay: Antitumor activity against human A431 xenograft in BALB/c nude mouse at 100 mg/kg, ip after 10 days relative control; assay type: functional; settings: route intraperitoneal; outline: as §3
A-431 [10] = assay: Antitumor activity against human A431 xenograft in BALB/c nude mouse at 1 mg/kg, po after 18 days relative control; assay type: functional
Outline: (§4)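 Subcutaneous A431 xenografts in BALB/c nude mice were dosed orally once tumors reached 100–300 mm3 (day 1). Dosing was daily for days 1–10 as a suspension in 0.5% gum arabic. Volume = (a×b²)/2 from calipered length and width. Relative volume T/C % = (Tn/T1)×100/(Cn/C1) and body weight change (g) were assessed 18 days after treatment.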

Mus musculus [11] = assay: Weight change in human A431 xenografted BALB/c nude mouse at 1 mg/kg, po after 18 days; assay type: functional; outline: as §4
Mus musculus [12] = assay: Weight change in human A431 xenografted BALB/c nude mouse at 1 mg/kg, ip after 10 days; assay type: functional; settings: route intraperitoneal
Outline: (§5)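 A431 cells implanted subcutaneously into BALB/c nude mice. Dosing began (day 1) once tumors reached 100–300 mm3, given ip as a suspension in 0.5% gum arabic, daily for days 1–10. Tumor length (a) and width (b) were measured 2–3 times weekly; volume = (a×b²)/2. T/C % = (Tn/T1)×100/(Cn/C1), read on day 10. Body weight change was given in g.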

A-431 [13] = assay: Antitumor activity against human A431 xenograft in BALB/c nude mouse at 1 mg/kg, ip after 10 days relative control; assay type: functional; settings: route intraperitoneal; outline: as §5
Mus musculus [14] = assay: Weight change in intratumorally dosed BALB/c nude mouse bearing human A431 cells at 1 mg/kg after 17 days; assay type: functional, A-431
Outline: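 A431 was transplanted subcutaneously into BALB/c nude mice. Intratumoral injections of a suspension in 0.5% gum arabic started when tumors reached 100–300 mm3. Injections were given five consecutive days per week for 3 weeks (days 1–5, 8–12, 15–19). Body weight change (g) was recorded on day 17.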

SMILES | IC50 (CCRF-HSB-2) [µM] | IC50 (NCI-H460) [µM] | IC50 (KB) [µM] | IC50 (HCT-116) [µM] | also measured
Cc1cccc2cc3c(=O)nc(-c4ccccc4)nc-3n(C)c12 | 0.7 |  | 3.98 |  | 
COc1ccc2c(c1)[n+]([O-])c1c(=O)nc(-c3ccccc3)nc-1n2C |  | 1.33 |  | 0.72 | 
O=c1nc(-c2ccccc2)nc2[nH]c3ccccc3cc1-2 | 3.83 |  | 5.12 |  | IC50 (A-431 [1]): 3.88 µM
CCn1c2nc(-c3ccccc3)nc(=O)c-2[n+]([O-])c2ccccc21 | 0.96 |  | 2.38 |  | 
CCn1c2nc(-c3ccccc3)nc(=O)c-2cc2cc(C)ccc21 | 0.73 |  | 0.51 |  | 
Cc1cccc2cc3c(=O)nc(-c4ccccc4)nc-3[nH]c12 | 299 |  | > 350 |  | 
COc1cccc2c1C(=O)c1c(O)c3c(c(O)c1C2=O)C[C@@](O)(C(=O)CO)C[C@@H]3O[C@H]1C[C@H](N)[C@H](O)[C@H](C)O1 [DOXORUBICIN] |  |  |  |  | IC50 (A-431 [1]): 0.05 µM
Cn1c2nc(-c3ccccc3)nc(=O)c-2cc2ccccc21 | 11.8 | 2.23 | 2.33 | 2.11 | Activity (Mus musculus [2]): -0.4 g; IC50 (A-431 [1]): 1.44 µM; Activity (A-431 [3]): 97.6%; Activity (Mus musculus [4]): -1.7 g; Activity (Mus musculus [5]): 0.1 g; Activity (A-431 [6]): 57.2%; Activity (Mus musculus [7]): -0.9 g; Activity (A-431 [8]): 51.8%; Activity (A-431 [9]): 53.4%
CN[C@@H]1C[C@H]2O[C@@](C)([C@@H]1OC)n1c3ccccc3c3c4c(c5c6ccccc6n2c5c31)C(=O)NC4 [STAUROSPORINE] |  |  |  |  | Activity (A-431 [10]): 72.9%; Activity (Mus musculus [11]): -2 g; Activity (Mus musculus [12]): -1 g; Activity (A-431 [13]): 84.9%; Activity (Mus musculus [14]): -0.6 g
CCn1c2nc(-c3ccccc3)nc(=O)c-2cc2ccccc21 | 1.79 |  | 2.62 |  | IC50 (A-431 [1]): 0.76 µM; Activity (Mus musculus [5]): -1.6 g; Activity (A-431 [6]): 109%

The next lines start with results.

IC50 (CCRF-HSB-2) [µM] | IC50 (NCI-H460) [µM] | IC50 (KB) [µM] | IC50 (HCT-116) [µM] | SMILES | also measured
0.5 | 4.39 | 1.75 | 3.25 | Cc1ccc2c(c1)[n+]([O-])c1c(=O)nc(-c3ccccc3)nc-1n2C | 
1.23 | 3.1 | 0.5 | 2.91 | COc1ccc2c(c1)cc1c(=O)nc(-c3ccccc3)nc-1n2C | 
0.15 |  | 0.7 |  | Nc1ccn([C@@H]2O[C@H](CO)[C@@H](O)[C@@H]2O)c(=O)n1 [CYTARABINE] | 
0.98 | 6.05 | 2.18 | 6.58 | CC(C)n1c2nc(-c3ccccc3)nc(=O)c-2[n+]([O-])c2ccccc21 | 
2.14 |  | 5.04 |  | COc1ccc2cc3c(=O)nc(-c4ccccc4)nc-3n(C)c2c1 | 
1.49 | 2.08 | 1.86 | 1.68 | Cc1ccc2c(c1)cc1c(=O)nc(-c3ccccc3)nc-1n2C | IC50 (A-431 [1]): 2.45 µM
 | 3.72 |  | 3.76 | COc1cc2c(c(OC)c1OC)[n+]([O-])c1c(=O)nc(-c3ccccc3)nc-1n2C | 
1.29 |  | 3.28 |  | Cc1cccc2c1n(C)c1nc(-c3ccccc3)nc(=O)c-1[n+]2[O-] | 
24.4 |  | 62.7 |  | COc1ccc2cc3c(=O)nc(-c4ccccc4)nc-3[nH]c2c1 | 
1.71 |  | 2.97 |  | CCn1c2nc(-c3ccccc3)nc(=O)c-2[n+]([O-])c2cc(C)ccc21 | 
0.97 | 2.72 | 1.08 | 1.8 | Cn1c2nc(-c3ccccc3)nc(=O)c-2[n+]([O-])c2ccccc21 | IC50 (A-431 [1]): 1.31 µM
